The target of one data set is Glutamate NMDA receptor. The data set can be described thus: Inhibition of [3H]glycine binding to N-methyl-D-aspartate glutamate receptor in synaptic membranes of rat cerebral cortex. In kind it is cell membranes. In short, it runs like this:
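Crude synaptic membranes from adult rat cerebral cortex; 20 nM [3H]glycine, 50 mM Tris/citrate pH 7.10, 20 min at 4 °C. Seven concentrations in duplicate; stock 5 mM in DMSO. Ki from at least six-point inhibition curves by nonlinear fitting; geometric mean of at least three experiments.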

The next data set deals with Albumin (Rattus norvegicus, UniProt P02770). The data set can be described thus: Binding to rat serum albumin.
Albumin, sequence (P02770 whole entry): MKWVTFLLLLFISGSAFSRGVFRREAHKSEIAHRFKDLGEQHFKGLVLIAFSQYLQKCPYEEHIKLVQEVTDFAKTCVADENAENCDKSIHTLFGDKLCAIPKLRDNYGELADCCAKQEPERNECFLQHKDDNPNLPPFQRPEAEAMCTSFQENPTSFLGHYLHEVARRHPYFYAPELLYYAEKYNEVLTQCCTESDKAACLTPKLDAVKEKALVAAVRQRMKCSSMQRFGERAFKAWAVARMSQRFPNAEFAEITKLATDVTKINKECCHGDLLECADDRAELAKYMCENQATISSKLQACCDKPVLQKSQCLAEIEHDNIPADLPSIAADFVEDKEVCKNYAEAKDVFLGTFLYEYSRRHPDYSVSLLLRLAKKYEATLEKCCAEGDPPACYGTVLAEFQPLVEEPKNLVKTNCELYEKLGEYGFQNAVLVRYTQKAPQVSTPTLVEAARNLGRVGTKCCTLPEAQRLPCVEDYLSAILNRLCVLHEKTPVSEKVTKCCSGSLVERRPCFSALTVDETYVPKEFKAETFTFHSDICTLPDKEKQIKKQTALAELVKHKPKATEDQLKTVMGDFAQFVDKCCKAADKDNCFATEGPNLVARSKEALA
The subject of data set [1] is Mus musculus. The data set can be described thus: Inhibition of NMDA-induced convulsions in mice by the compound when administered by peroral route. In kind it is functional. As to conditions: po. In short, it runs like this: (§1)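 Male CD-1 mice (18-29 g); test compound given iv (1 min) or po (1 h) before icv NMDA (1 nmol/mouse). Animals observed 30 min for generalized seizures and scored protected if none occurred. Percentage protected per group recorded; ED50 estimated with 95% confidence limits.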

In data set [2] the test system is Mus musculus. The data set can be described thus: Inhibition of NMDA-induced convulsions in mice by the compound when administered by intravenous route. It counts as functional. In short, it runs like this:
as §1

The target of data set [3] is Glutamate receptor ionotropic, kainate. The data set can be described thus: Inhibition of binding of [3H]kainate to Ionotropic glutamate receptor kainate in synaptic membranes of rat cerebral cortex. It counts as cell membranes. In short, it runs like this: (§2)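 Rat cortical membrane radioligand binding; compounds from 5 mM DMSO stock tested at five concentrations, 10 nM to 100 µM, with a reference compound as internal control.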

In data set [4] the test system is Rattus norvegicus. Nature of the data set: Postischemic effect of the compound in the MACo model in rats measured 24 hr after occlusion at an intravenous dose of 1 mg/kg. It counts as functional. In short, it runs like this:
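Male Sprague-Dawley rats (280-350 g), permanent distal MCA electrocoagulation under chloral hydrate; single iv bolus 1 mg/kg given 6 h after occlusion, vehicle 3% DMSO in water. Infarct volume from TTC-stained 0.5 mm coronal slices 24 h after occlusion, trapezoidal rule, n = 8.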

For data set [5], the system named is Rattus norvegicus. Nature of the data set: Preischemic effect of the compound in the MACo model in rats measured 24 hr after occlusion at an intravenous dose of 3 mg/kg. In kind it is functional. In short, it runs like this:
(§3)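 Permanent distal MCA electrocoagulation in male Sprague-Dawley rats (280-350 g) under chloral hydrate (400 mg/kg ip), normothermic; compound iv 5 min before occlusion, in 3% DMSO in water. At 24 h, 0.5 mm coronal slices stained with 2% TTC (37 °C, 20 min); infarct volume by trapezoidal rule, n = 8; reduction vs vehicle.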

The target in data set [6] is Glutamate receptor ionotropic, AMPA (Rattus norvegicus, UniProt P19490+P19491+P19492+P19493). The data set can be described thus: Inhibition of binding of [3H]AMPA to Ionotropic glutamate receptor AMPA in synaptic membranes of rat cerebral cortex. It counts as cell membranes. In short, it runs like this:
as §2

The species entered for data set [7] is Rattus norvegicus. Nature of the data set: Percent damage reduction. It counts as functional. Also noted: concentration or dose not given beside the values. In short, it runs like this: as §3
For data set [8], the system named is Rattus norvegicus. The data set can be described thus: Preischemic effect of the compound in the MACo model in rats measured 24 hr after occlusion at an intravenous dose of 0.3 mg/kg. It counts as functional. In short, it runs like this:
as §3

A short description of data set [9]: Inhibition of binding of [3H]CPP in presence of glutamate to glutamate binding site of N-methyl-D-aspartate glutamate receptor in synaptic membranes of rat cerebral cortex. In kind it is cell membranes.
Data set [10] in a line: Effective dose was evaluated. It counts as functional.
Data set [11] relates to Rattus norvegicus. Nature of the data set: Preischemic effect of the compound in the MACo model in rats measured 24 h after occlusion at an intravenous dose of 1 mg/kg. In kind it is functional. In short, it runs like this: as §3
In data set [12] the test system is Rattus norvegicus. Nature of the data set: Preischemic effect of the compound in the MACo model in rats measured 24 hr after occlusion at an intravenous dose of 0.1 mg/kg. In kind it is functional. In short, it runs like this:
as §3

These results are taken from ChEMBL document CHEMBL1132105, “Substituted analogues of GV150526 as potent glycine binding site antagonists in animal models of cerebral ischemia” (J Med Chem, 1999).

What is called ED50 is the dose that gives a 50% effect, or the effect in half of the subjects. In general, Ki refers to the dissociation constant of the complex between target and ligand, obtained from inhibition or displacement.

`COc1ccc(NC(=O)NCc2ccc(NC(=O)/C=C/c3c(C(=O)[O-])[nH]c4cc(Cl)cc(Cl)c34)cc2)cc1.[Na+]`: on Glutamate NMDA receptor, the “Log Ki” value is reported as -7.69.

In the case of `O=C(/C=C/c1c(C(=O)[O-])[nH]c2cc(Cl)cc(Cl)c12)NC12CC3CC(CC(C3)C1)C2.[Na+]`, the “RSA tR” value on Albumin was 141.2 min.

`C[C@@H](NC(N)=O)c1ccc(NC(=O)/C=C/c2c(C(=O)[O-])[nH]c3cc(Cl)cc(Cl)c23)cc1.[Na+]`: the “Log Ki” value on Glutamate NMDA receptor is -7.93.

On to `Nc1ccc(NC(=O)/C=C/c2c(C(=O)[O-])[nH]c3cc(Cl)cc(Cl)c23)cc1.[Na+]`, for which the “RSA tR” value at Albumin is listed as 23.2 min.

In the case of `NC(=O)Nc1ccc(NC(=O)/C=C/c2c(C(=O)[O-])[nH]c3cc(Cl)cc(Cl)c23)cc1.[Na+]`, the results for the median effective dose (ED50) with Mus musculus [1] and in the data set with Mus musculus [2] were 9.6 mg/kg and 0.55 mg/kg, respectively. Moreover, at Albumin, the “RSA tR” value stood at 28.3 min. For the same molecule, at Glutamate NMDA receptor, the “Log Ki” value is recorded as -8.8.

Take `CC/N=C(\S)NCc1ccc(NC(=O)/C=C/c2c(C(=O)[O-])[nH]c3cc(Cl)cc(Cl)c23)cc1.[Na+]`: at Albumin, the “RSA tR” value was 34.1 min. Also, the “Log Ki” value at Glutamate NMDA receptor is recorded as -7.91.

As for `O=C(/C=C/c1c(C(=O)[O-])[nH]c2cc(Cl)cc(Cl)c12)NC1CCCCC1.[Na+]`, the “RSA tR” value on Albumin amounted to 25.7 min.

On to `CC(=O)Nc1ccc(NC(=O)/C=C/c2c(C(=O)[O-])[nH]c3cc(Cl)cc(Cl)c23)cc1.[Na+]`, for which, on Albumin, the “RSA tR” value was found to be 31.6 min.

As for `O=C(/C=C/c1c(C(=O)[O-])[nH]c2cc(Cl)cc(Cl)c12)Nc1ccc(CNC(=O)Nc2cccnc2)cc1.[Na+]`, the “Log Ki” value on Glutamate NMDA receptor is on record as -7.83.

As for `C[C@H](NC(N)=O)c1ccc(NC(=O)/C=C/c2c(C(=O)[O-])[nH]c3cc(Cl)cc(Cl)c23)cc1.[Na+]`, the “Log Ki” value on Glutamate NMDA receptor is given as -8.2.

For `O=C(/C=C/c1c(C(=O)[O-])[nH]c2cc(Cl)cc(Cl)c12)NCc1ccccc1.[Na+]`, the “RSA tR” value at Albumin came to 66.9 min.

In the case of `O=C(/C=C/c1c(C(=O)[O-])[nH]c2cc(Cl)cc(Cl)c12)Nc1ccc(CNC(=O)NC2CCOCC2)cc1.[Na+]`, the “RSA tR” value at Albumin is reported as 29.6 min. Besides, the “Log Ki” value at Glutamate NMDA receptor was -8.15.

`CCNC(=O)NCc1ccc(NC(=O)/C=C/c2c(C(=O)[O-])[nH]c3cc(Cl)cc(Cl)c23)cc1.[Na+]`: the “Log Ki” value at Glutamate NMDA receptor is given as -8.62.

Take `NC(=O)NCc1ccc(NC(=O)/C=C/c2c(C(=O)[O-])[nH]c3cc(Cl)cc(Cl)c23)cc1.[Na+]`: the “Log Ki” value is recorded as -4.68 in data set [3], -8.67 at Glutamate NMDA receptor and -3.48 in [9]. The 50% effective dose (ED50) in the data set with Mus musculus [1] came to 2 mg/kg; in [10], 0.2 mg/kg; in the data set with Mus musculus [2] it was 0.07 mg/kg. For the same molecule, the “RSA tR” value at Albumin was determined as 40.7 min. In addition, the Infarct volume is reported as 54.7 mm**3 with Rattus norvegicus [4]; 27.8 mm**3 with Rattus norvegicus [5]; 36.4 mm**3 in the data set on Rattus norvegicus [8]; 38.9 mm**3 in the data set on Rattus norvegicus [11]; 61.9 mm**3 with Rattus norvegicus [12]. In addition, the affinity in data set [6], expressed as Ki, was 105 µM. Besides, in the data set listed under Rattus norvegicus [7], the damage reduction was 41% [middle of 5 runs].

Regarding `O=C(/C=C/c1c(C(=O)[O-])[nH]c2cc(Cl)cc(Cl)c12)Nc1ccc(CNC(=O)Nc2ccccc2)cc1.[Na+]`, the “Log Ki” value at Glutamate NMDA receptor was -7.7.

Consider `NC(=O)NCCc1ccc(NC(=O)/C=C/c2c(C(=O)[O-])[nH]c3cc(Cl)cc(Cl)c23)cc1.[Na+]`, for which the results for the ED50 in the data set with Mus musculus [1] and in the data set with Mus musculus [2] were 17.3 mg/kg and 0.14 mg/kg, respectively. Further, the “RSA tR” value on Albumin worked out at 33.9 min. In addition, the “Log Ki” value at Glutamate NMDA receptor is recorded as -8.2.

As to `O=C(/C=C/c1c(C(=O)[O-])[nH]c2cc(Cl)cc(Cl)c12)Nc1ccc(CNC(=O)NC2CC2)cc1.[Na+]`, the “Log Ki” value on Glutamate NMDA receptor is reported as -8.25.

`O=C(O)CNC(=O)NCc1ccc(NC(=O)/C=C/c2c(C(=O)[O-])[nH]c3cc(Cl)cc(Cl)c23)cc1.[Na+]`: the “Log Ki” value on Glutamate NMDA receptor is on record as -8.57.

Consider `O=C(/C=C/c1c(C(=O)[O-])[nH]c2cc(Cl)cc(Cl)c12)Nc1ccccc1.[Na+]` [GAVESTINEL SODIUM], for which the ED50 with Mus musculus [1] was determined as 6 mg/kg; in the data set with Mus musculus [2] it was 0.06 mg/kg. On Albumin, the “RSA tR” value is listed as 60.1 min. Moreover, on Glutamate NMDA receptor, the “Log Ki” value is reported as -8.49.

For `O=c1[nH]c2cc(Cl)c(Cl)c([N+](=O)[O-])c2[nH]c1=O` [LICOSTINEL], the “RSA tR” value at Albumin came out at 12.1 min.
